The nature of test [1]: Cytotoxicity against chinese hamster R2(VC) cells after 96 hrs by CellTitre-Blue fluorescence assay. The class given is functional, cell-based. To be noted: Cricetulus griseus. The procedure, abridged: (§1)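 CHO sublines were grown in FF-RPMI/DFBS; transfectants were maintained with G418. Cells were exposed to antifolate (0–1 μM) for 96 h at 37 °C with 2 nM LCV (RT16) or 25 nM LCV (R2/PCFT4). PC43-10 cells were grown in standard RPMI1640/DFBS instead. FRα specificity was tested by adding 200 nM folic acid. Viable cells were read by CellTiter-Blue fluorescence (ex 560/em 590), and IC50 was taken from dose–response curves; means of 3–10 experiments.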

In test [2] the test system is R2. As to the kind of experiment: Cytotoxicity against chinese hamster R2 cells expressing human PCFT4 after 96 hrs by CellTitre-Blue fluorescence assay. The class given is functional, cell-based, Cricetulus griseus. As to conditions: R2, 96 h.
For test [3], the system named is KB. The test can be described thus: Cytotoxicity against human KB cells at 1 mM after 96 hrs by CellTitre-Blue fluorescence assay. To be noted: read-out: GI. The class given is functional. In short, it runs like this: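 KB cells were exposed for 96 h at 37 °C to metformin (0–10 mM) or AICA (0–2 mM) in FF-RPMI/DFBS with 2 nM LCV. Growth was read by CellTiter-Blue fluorescence relative to drug-free cells.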

Test [4] concerns the target Bifunctional purine biosynthesis protein ATIC (Homo sapiens) (UniProt P31939). As to the kind of experiment: Inhibition of AICARFTase in human KB cells assessed as phosphorylated AMPK at 1 mM after 48 hrs by Western blot analysis. The class given is cell-based. The procedure, abridged: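 KB cells were treated for 48 h with 10 μM thymidine, or with AMPK activators (metformin 10 mM, AICA 1 mM, AICAR 1 mM) against a water/DMSO vehicle. Cells were sonicated in 10 mM Tris-HCl pH 7.0 with protease/phosphatase inhibitors. 90 μg protein was run on 4–20% SDS gels and blotted for phospho-AMPK, total AMPK and β-actin, with infrared detection.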

Test [5] concerns KB. The test can be described thus: Cell cycle arrest in human KB cells assessed as accumulation at G1/G0 phase at 1 uM after 96 hrs by propidium iodide staining-based flow cytometry (reference value: 67.4%). Format: functional. On the technique in general: A flow cytometer gives signals particle by particle.
Test [6] addresses Folate receptor alpha (Homo sapiens) (UniProt P15328). As to the kind of experiment: Displacement of [3H]folic acid from human FRalpha expressed in chinese hamster RT16 cells after 15 mins by scintillation counting analysis. The class given is cell-based. In short, it runs like this: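 FRα-expressing RT16 CHO cells (~1.5 × 10^6) were grown as monolayers. Bound folates were stripped with ice-cold acetate buffer (pH 3.5), then neutralised with HEPES-buffered saline (pH 7.4). Cells were then competed with [3H]folic acid against graded unlabelled ligand. Bound label read by scintillation, normalised to Folin-phenol protein (pmol/mg). Relative affinity = inverse molar ratio for 50% displacement, folic acid set at 1. Three experiments.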

Test [7] is described as follows: (§2) Inhibition of GARFTase in human KB cells assessed as incorporation of [14C]-glycine into [14C]-formyl GAR incubated 30 mins prior to [14C]-glycine addition measured after 16 hrs by radiometric assay in presence of azaserin. The class given is cell-based. In short, it runs like this:
(§3)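 KB cells were preincubated 1 h in folate- and glutamine-free medium with 2 nM LCV and a range of drug concentrations. Azaserine (4 μM final) was added for 30 min, then 2 mM glutamine and [14C(U)]glycine (0.1 mCi/L) for 16 h at 37 °C. TCA extracts were ether-washed and run on AG1×8 anion exchange. [14C]formyl GAR was measured per mg protein, and IC50 was set against DMSO controls; three experiments.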

Test [8] relates to KB. Described as §2. Format: cell-based. The procedure, abridged:
as §3

The subject of test [9] is KB. As to the kind of experiment: Induction of apoptosis in human KB cells assessed as early apoptotic cells at 1 uM after 96 hrs by Annexin V-FITC/7-AAD staining-based flow cytometry (reference value: 0.485%). Format: functional.
Test [10] has as its target T1, Reduced folate transporter (Homo sapiens) (UniProt P41440).
T1 sequence (whole entry): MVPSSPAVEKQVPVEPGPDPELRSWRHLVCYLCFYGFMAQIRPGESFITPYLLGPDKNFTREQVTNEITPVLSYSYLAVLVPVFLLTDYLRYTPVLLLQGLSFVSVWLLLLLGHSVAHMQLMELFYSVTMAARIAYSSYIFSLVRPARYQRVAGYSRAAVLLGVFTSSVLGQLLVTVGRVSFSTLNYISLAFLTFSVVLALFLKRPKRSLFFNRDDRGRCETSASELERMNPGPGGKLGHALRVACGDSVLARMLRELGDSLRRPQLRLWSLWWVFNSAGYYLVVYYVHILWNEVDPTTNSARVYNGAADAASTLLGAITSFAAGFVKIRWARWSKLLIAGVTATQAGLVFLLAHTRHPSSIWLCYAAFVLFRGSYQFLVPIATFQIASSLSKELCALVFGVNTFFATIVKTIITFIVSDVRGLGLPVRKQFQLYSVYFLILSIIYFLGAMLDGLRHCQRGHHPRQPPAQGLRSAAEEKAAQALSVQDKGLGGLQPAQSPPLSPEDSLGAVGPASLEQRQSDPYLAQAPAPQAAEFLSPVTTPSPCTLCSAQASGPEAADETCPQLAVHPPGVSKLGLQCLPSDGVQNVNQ
As to the kind of experiment: Inhibition of human RFC expressed in chinese hamster PC43-10 cells assessed as reduction of [3H]MTX uptake at 10 uM after 48 hrs by scintillation counting analysis relative to control. The class given is cell-based. The procedure, abridged: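 PC43-10 CHO cells expressing human RFC (~1.5 × 10^6) were seeded 48 h before assay. Uptake of 0.5 μM [3H]MTX was run in Hank's balanced salts for 2 min at 37 °C, with or without 10 μM unlabelled inhibitor, and stopped with ice-cold PBS. Cells were dissolved in 0.5 N NaOH, counted by scintillation and normalised to Folin-phenol protein (pmol/mg). RFC-null R2 cells gave baseline. Three experiments.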

The test system of test [11] is KB. The test can be described thus: Induction of apoptosis in human KB cells assessed as late apoptotic cells at 1 uM after 96 hrs by Annexin V-FITC/7-AAD staining-based flow cytometry (reference value: 2.09%). The class given is functional.
Test [12] deals with KB. As to the kind of experiment: Cell cycle arrest in human KB cells assessed as accumulation at S phase at 1 uM after 96 hrs by propidium iodide staining-based flow cytometry (reference value: 15.9%). The class given is functional.
Test [13] relates to KB. As to the kind of experiment: Induction of apoptosis in human KB cells assessed as necrotic cells at 1 uM after 96 hrs by Annexin V-FITC/7-AAD staining-based flow cytometry (RVB = 7.80%). The class given is functional.
In test [14] the test system is KB. As to the kind of experiment: Cell cycle arrest in human KB cells assessed as accumulation at G2/M phase at 1 uM after 96 hrs by propidium iodide staining-based flow cytometry (reference value: 13.2%). The class given is functional.
Test [15] has as its system KB. As to the kind of experiment: Induction of apoptosis in human KB cells assessed as viable cells at 1 uM after 96 hrs by Annexin V-FITC/7-AAD staining-based flow cytometry (RVB = 89.6%). Format: functional. As to conditions: read-out: Activity.
Test [16] deals with KB. As to the kind of experiment: Cell cycle arrest in human KB cells assessed as accumulation at sub-G1 phase at 1 uM after 96 hrs by propidium iodide staining-based flow cytometry (reference value: 3.5%). The class given is functional.
Test [17] relates to KB. As to the kind of experiment: Cytotoxicity against human KB cells expressing human RFC/FRalpha/PCFT after 96 hrs by CellTitre-Blue fluorescence assay in presence of adenosine. The class given is functional, cell-based. The procedure, abridged: (§4)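 KB cells were grown in FF-RPMI with DFBS and 2 nM LCV, exposed to antifolate (0–1 μM) for 96 h at 37 °C, and read by CellTiter-Blue fluorescence. IC50 was taken from dose–response curves relative to untreated cells. Protection arms added adenosine 60 μM, thymidine 10 μM, AICA 320 μM, or folic acid 200 nM. Means of 3–10 experiments.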

Test [18] relates to R2. As to the kind of experiment: Cytotoxicity against chinese hamster R2 cells after 96 hrs by CellTitre-Blue fluorescence assay. To be noted: Cricetulus griseus, R2, 96 h.
Test [19] deals with KB. The test can be described thus: Cytotoxicity against human KB cells expressing human RFC/FRalpha/PCFT after 96 hrs by CellTitre-Blue fluorescence assay in presence of AICA. The class given is functional, cell-based. The procedure, abridged: as §4
Test [20] can be described thus: Cytotoxicity against chinese hamster RT16 cells expressing human FRalpha after 96 hrs by CellTitre-Blue fluorescence assay in presence of folic acid. Format: functional, cell-based. To be noted: Cricetulus griseus, RT16, 96 h. The procedure, abridged:
as §1

For test [21], the system named is KB. As to the kind of experiment: Cytotoxicity against human KB cells expressing human RFC/FRalpha/PCFT after 96 hrs by CellTitre-Blue fluorescence assay in presence of thymidine. The class given is functional, cell-based. In short, it runs like this:
as §4

Consider seven molecules from ChEMBL document CHEMBL3102834, “Discovery of 5-substituted pyrrolo[2,3-d]pyrimidine antifolates as dual-acting inhibitors of glycinamide ribonucleotide formyltransferase and 5-aminoimidazole-4-carboxamide ribonucleotide formyltransferase in de novo purine nucleotide biosynthesis: implications of inhibiting …” (J Med Chem, 2013).

Calls of active or inactive are those of the source. The rule behind the calls is not given here.

Chain of Bifunctional purine biosynthesis protein ATIC (Homo sapiens) (P31939 whole entry, looked up): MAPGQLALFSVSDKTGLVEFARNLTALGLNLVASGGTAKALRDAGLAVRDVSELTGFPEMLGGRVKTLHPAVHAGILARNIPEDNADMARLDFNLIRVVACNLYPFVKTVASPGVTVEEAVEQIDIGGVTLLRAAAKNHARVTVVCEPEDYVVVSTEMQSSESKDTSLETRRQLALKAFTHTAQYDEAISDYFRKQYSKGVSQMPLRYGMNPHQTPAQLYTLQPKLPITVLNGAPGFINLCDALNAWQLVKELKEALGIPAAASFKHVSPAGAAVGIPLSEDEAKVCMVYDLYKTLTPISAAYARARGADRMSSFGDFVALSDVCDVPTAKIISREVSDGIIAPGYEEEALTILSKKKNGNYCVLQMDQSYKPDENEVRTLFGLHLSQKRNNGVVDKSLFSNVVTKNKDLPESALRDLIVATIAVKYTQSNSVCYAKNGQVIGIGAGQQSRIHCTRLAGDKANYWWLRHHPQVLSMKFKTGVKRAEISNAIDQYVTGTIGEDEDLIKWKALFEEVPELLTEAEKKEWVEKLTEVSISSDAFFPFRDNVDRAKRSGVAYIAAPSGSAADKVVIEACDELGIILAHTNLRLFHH
Chain of Folate receptor alpha (Homo sapiens) (P15328 25-234 limits assumed): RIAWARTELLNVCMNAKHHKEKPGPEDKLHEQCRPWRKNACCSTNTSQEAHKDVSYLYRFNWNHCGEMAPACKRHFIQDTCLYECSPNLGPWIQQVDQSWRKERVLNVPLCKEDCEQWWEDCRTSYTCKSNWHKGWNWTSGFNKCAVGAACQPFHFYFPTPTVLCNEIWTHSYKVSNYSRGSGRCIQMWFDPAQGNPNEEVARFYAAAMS

Consider `Nc1nc2c(c(=O)[nH]1)C[C@@H](CCc1ccc(C(=O)N[C@@H](CCC(=O)O)C(=O)O)cc1)CN2` [LOMETREXOL], for which the IC50 (usually the midpoint of a concentration-inhibition curve) in [1] was > 1000 nM.
With `Nc1nc2[nH]c(CCCCCCc3ccc(C(=O)N[C@@H](CCC(=O)O)C(=O)O)cc3)cc2c(=O)[nH]1`, the IC50 (in the test with R2 [2]; in [1]) was > 1000 nM throughout.
Regarding `NC(=O)c1[nH]cnc1N`, the inhibition of growth at 1000 µM in the test with KB [3] is 20%. For the same molecule, the inhibition – broadly, how much of the control response was suppressed – in test [4] is “inactive”.
For `Nc1nc2[nH]c(CCCCCc3ccc(C(=O)N[C@@H](CCC(=O)O)C(=O)O)cc3)cc2c(=O)[nH]1`, the IC50 (in the test on R2 [2]; in [1]) was > 1000 nM throughout.
As to `Nc1nc2[nH]c(CCCCc3ccc(C(=O)N[C@@H](CCC(=O)O)C(=O)O)cc3)cc2c(=O)[nH]1`, the Activity with KB [5] amounted to 22.3%; in the test with KB [9] it was 35.5%; in the test on KB [11] it was 28.8%; in the test on KB [12], 31.4%; with KB [13], 0.748%; with KB [14], 1.2%. Further, in the test on KB [16], the Activity came out at 45.1%. Also, in test [6], the result was Active. For the same molecule, the IC50 in [7] was 5.71 nM; in test [1], > 1000 nM. Besides, the results for the inhibition entry (in the test with KB [8]; in test [10]) were “Dose-dependent effect” and < 25%, respectively. Also, the viability at 1 µM with KB [15] stood at 35%.
Regarding `Nc1nc2[nH]cc(CCCCCc3ccc(C(=O)N[C@@H](CCC(=O)O)C(=O)O)cc3)c2c(=O)[nH]1`, the IC50 (in the test on R2 [2]; in test [1]; with R2 [18]; in [20]) was > 1000 nM in each case. Besides, the outcome with KB [17] and in the test on KB [19] was inactive. In addition, the outcome in the test with KB [21] was Active.
On to `Nc1nc2[nH]cc(Cc3ccc(C(=O)N[C@@H](CCC(=O)O)C(=O)O)cc3)c2c(=O)[nH]1`, for which the IC50 (in the test on R2 [2]; in test [1]; with R2 [18]; in [20]) was > 1000 nM in each case.
